NPY Y1 blocker: NPY-Y1 receptor antagonists, primary screen, cell-based. Neuropeptide Y receptor type 1 (Homo sapiens), P25929. HEK293-CNG Y1 cells, membrane potential fluorescence; NPY at EC95, then isoproterenol. inhibition, % at 3.6 µM. actives 1% (n = 200,000). AID 1040, 2008;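 active means inhibition above the campaign mean inhibition of all tested compounds plus 3 SD, cut at about 20% in these data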
Target sequence (P25929 whole entry, looked up): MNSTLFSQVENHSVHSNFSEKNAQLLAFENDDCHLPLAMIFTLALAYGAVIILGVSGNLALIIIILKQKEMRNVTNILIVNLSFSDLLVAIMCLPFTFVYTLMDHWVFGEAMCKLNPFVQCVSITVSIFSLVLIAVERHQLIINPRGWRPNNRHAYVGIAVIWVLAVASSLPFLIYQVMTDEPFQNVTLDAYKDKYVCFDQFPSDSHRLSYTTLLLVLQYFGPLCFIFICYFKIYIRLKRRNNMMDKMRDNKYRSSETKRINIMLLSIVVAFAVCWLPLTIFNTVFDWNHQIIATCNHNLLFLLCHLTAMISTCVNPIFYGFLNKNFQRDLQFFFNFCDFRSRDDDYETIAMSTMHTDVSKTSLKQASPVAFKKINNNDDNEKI
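Benchmarks – high control isoproterenol alone, low control NPY with isoproterenol · Material – HEK293 Y1/CNG channel cell line · Times – dye 3 h, compound 60 min room temperature, stimulation 45 min · Probe or stimulus – NPY (25 nM), isoproterenol (1 µM), Ro 20-1724 (25 µM) · Evaluation – % inhibition of NPY effect · Signal – fluorescence, membrane potential probe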
NPY-Y2 antag: NPY-Y2 receptor antagonists, primary screen, cell-based | NPY-Y2 expressing cells, antagonist mode | actives 0.99% (n = 140,000) | AID 793, 2007 | inhibition, % at 2.7 µM; in the data active means inhibition above about 17%
NPY2 pot ag: NPY-Y2 potentiators or agonists, primary screen, cell-based; Neuropeptide Y receptor type 2 (Homo sapiens), P49146; cells expressing NPY-Y2, potentiator/agonist read-out; activation, % at 3.6 µM; actives 0.45% (n = 220,000); in the data active means activation above about 27%;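 further: cells stimulated with NPY near EC25 plus isoproterenol at EC100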
NPY-Y1 PAM-ag: NPY-Y1 receptor potentiators or agonists, primary screen, cell-based. activation, % at 3.6 µM. NPY-Y1 expressing cells, potentiator/agonist activation. AID 1304, 2008. Neuropeptide Y receptor type 1 (Homo sapiens), P25929. actives 0.37% (n = 220,000); in the data active means activation above about 33%, passing the limit was not always enough;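 further: cells stimulated with NPY at EC10 then isoproterenol at EC100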
Numbers stand for hits. This is a sample that favours compounds with a hit; in the whole collection about 1.8% have one here.

How did Cc1cc(OCC(=O)NC(C)(C)C)ccc1Cl do in these assays?
NPY Y1 blocker: inactive; NPY-Y2 antag: inactive; NPY2 pot ag: inactive; NPY-Y1 PAM-ag: inactive

Results for Cc1cc(C#N)c(C)n1-c1cc(C(F)(F)F)ccc1N1CCOCC1 ?
NPY Y1 blocker: 21; NPY-Y2 antag: 20; NPY2 pot ag: inactive; NPY-Y1 PAM-ag: inactive

How did OC(COCCOc1ccc(Br)cc1)CN1CCCCC1 (centres undefined) do in these assays?
NPY Y1 blocker: inactive; NPY-Y2 antag: inactive; NPY2 pot ag: inactive; NPY-Y1 PAM-ag: inactive

What do the screens show for `CCOc1ccc(-c2nnc3n2N=C(c2ccc(OC)cc2)CS3)cc1`?
NPY Y1 blocker: inactive; NPY-Y2 antag: inactive; NPY2 pot ag: inactive; NPY-Y1 PAM-ag: inactive

Results for CCOC(=O)c1cc(C(=O)OCC)c2cc(Br)ccc2n1 ?
NPY Y1 blocker: inactive; NPY-Y2 antag: inactive; NPY2 pot ag: inactive; NPY-Y1 PAM-ag: inactive

What do the screens show for `O=C(NC1CCCCCCC1)C1CCCN(S(=O)(=O)c2cnc[nH]2)C1` (centres undefined)?
NPY Y1 blocker: inactive; NPY-Y2 antag: inactive; NPY2 pot ag: 42; NPY-Y1 PAM-ag: inactive

What do the screens show for `COc1ccc(-c2nnc3ccc(SCC(=O)Nc4nc5ccccc5s4)nn23)cc1OC`?
NPY Y1 blocker: inactive; NPY-Y2 antag: inactive; NPY2 pot ag: inactive; NPY-Y1 PAM-ag: inactive

How did Cc1[nH]c2c(C)cccc2c1CCNC(=O)c1ccc2c(c1[N+](=O)[O-])C(=O)c1ccccc1C2=O do in these assays?
NPY Y1 blocker: inactive; NPY-Y2 antag: inactive; NPY2 pot ag: 58.7; NPY-Y1 PAM-ag: 68.3

How did NC(=O)C(c1ccc(Cl)cc1)c1ccc(Sc2ccc(Cl)cc2)nn1 (centres undefined) do in these assays?
NPY Y1 blocker: inactive; NPY-Y2 antag: inactive; NPY2 pot ag: inactive; NPY-Y1 PAM-ag: inactive

Results for CN1C(=O)C2(C(C#N)=C(N)Oc3n[nH]c(-c4ccc(Cl)cc4)c32)c2ccccc21 (centres undefined) ?
NPY Y1 blocker: inactive; NPY-Y2 antag: inactive; NPY2 pot ag: 42.8; NPY-Y1 PAM-ag: 40.0

Results for Cc1ccc2oc(=O)c3cc(C(=O)NCc4ccco4)sc3c2c1 ?
NPY Y1 blocker: 22; NPY-Y2 antag: 45; NPY2 pot ag: inactive; NPY-Y1 PAM-ag: inactive

How did CC(NC(=O)CN(c1cccc(C(F)(F)F)c1)S(=O)(=O)c1ccc(Cl)c([N+](=O)[O-])c1)c1ccccc1 (centres undefined) do in these assays?
NPY Y1 blocker: inactive; NPY-Y2 antag: inactive; NPY2 pot ag: 50; NPY-Y1 PAM-ag: 75

How did COc1ccc(CNCC(O)COc2cccc3c2OC(C)(C)C3)cc1 (centres undefined) do in these assays?
NPY Y1 blocker: inactive; NPY2 pot ag: 95.1; NPY-Y1 PAM-ag: 106.2

Results for Cn1c(=O)n(Cc2ccccc2Br)c2ccccc21 ?
NPY Y1 blocker: inactive; NPY2 pot ag: inactive; NPY-Y1 PAM-ag: inactive

Results for CCCCOC(=O)c1cc(C)nc2ccc(Br)cc12 ?
NPY Y1 blocker: inactive; NPY-Y2 antag: inactive; NPY2 pot ag: 31; NPY-Y1 PAM-ag: 101

What do the screens show for `CCOCCCNCc1cc(Cl)cc(Cl)c1OCC`?
NPY Y1 blocker: inactive; NPY2 pot ag: inactive; NPY-Y1 PAM-ag: inactive

How did O=C(N/C(=C/c1cccc(Br)c1)c1nc(=S)[nH][nH]1)c1ccccc1 do in these assays?
NPY Y1 blocker: inactive; NPY-Y2 antag: inactive; NPY2 pot ag: 25; NPY-Y1 PAM-ag: 51

What do the screens show for `N#Cc1c(NC(=O)CSc2ccccn2)oc(-c2ccccc2)c1-c1ccccc1`?
NPY Y1 blocker: 37.9; NPY-Y2 antag: 21.3; NPY2 pot ag: inactive; NPY-Y1 PAM-ag: inactive

How did CNn1cnc2ccsc2c1=O do in these assays?
NPY2 pot ag: inactive; NPY-Y1 PAM-ag: inactive

Results for CCCCn1c(=O)[nH]c(=O)c2c1ncn2Cc1ccco1 ?
NPY Y1 blocker: inactive; NPY-Y2 antag: inactive; NPY2 pot ag: inactive; NPY-Y1 PAM-ag: inactive

What do the screens show for `CCCn1c(=O)c2ccccc2n2c(SCCOc3ccccc3F)nnc12`?
NPY Y1 blocker: 26.5; NPY-Y2 antag: 17.4; NPY2 pot ag: inactive; NPY-Y1 PAM-ag: inactive

What do the screens show for `Cc1ccc(OCCN2C(=O)C(=O)c3cc(C)ccc32)cc1`?
NPY Y1 blocker: 21; NPY2 pot ag: inactive; NPY-Y1 PAM-ag: inactive

How did CN(C)CCN(C(=O)c1ccc(S(=O)(=O)N(C)c2ccccc2)cc1)c1nc2cc3c(cc2s1)OCCO3 do in these assays?
NPY2 pot ag: inactive; NPY-Y1 PAM-ag: inactive

What do the screens show for `Cc1cc(C)n(-c2nnc(C)n2/N=C/c2cc(Br)ccc2OCc2ccccc2)n1`?
NPY Y1 blocker: inactive; NPY-Y2 antag: 32.0; NPY2 pot ag: inactive; NPY-Y1 PAM-ag: inactive

Results for Cc1[nH]c2ccccc2c1CCNC(=O)c1ccc2c(c1[N+](=O)[O-])C(=O)c1ccccc1C2=O ?
NPY Y1 blocker: inactive; NPY-Y2 antag: inactive; NPY2 pot ag: inactive; NPY-Y1 PAM-ag: inactive

How did Cc1ccc(C(C)C)c(OCC(O)CN2CCOCC2)c1 (centres undefined) do in these assays?
NPY Y1 blocker: inactive; NPY-Y2 antag: inactive; NPY2 pot ag: 76; NPY-Y1 PAM-ag: 89

Results for CCOC(=O)C1=C(C)NC(=O)NC1c1cc(Br)c(O)c(OC)c1 (centres undefined) ?
NPY Y1 blocker: inactive; NPY-Y2 antag: inactive; NPY2 pot ag: inactive; NPY-Y1 PAM-ag: inactive

How did CCn1cc(CN2N=C(C)CC2c2ccccc2)c(C)n1 (centres undefined) do in these assays?
NPY Y1 blocker: inactive; NPY2 pot ag: inactive; NPY-Y1 PAM-ag: inactive

How did CCOC(=O)c1c(C)n(C)c2ccc(O)c(CN(CC)CC)c12 do in these assays?
NPY Y1 blocker: inactive; NPY-Y2 antag: inactive; NPY2 pot ag: 60; NPY-Y1 PAM-ag: 70

What do the screens show for `CN(C)CCCN(C(=O)c1sc2ccccc2c1Cl)c1nc2c(F)cccc2s1`?
NPY Y1 blocker: 20.3; NPY-Y2 antag: 17.7; NPY2 pot ag: inactive; NPY-Y1 PAM-ag: inactive

Results for C=CCc1ccccc1OCC(O)CN1CCN(Cc2ccc3c(c2)OCO3)CC1 (centres undefined) ?
NPY Y1 blocker: inactive; NPY-Y2 antag: inactive; NPY2 pot ag: 87.1; NPY-Y1 PAM-ag: 92.2

Results for CC(CCc1ccccc1)NC(=O)COC(=O)c1ccc(S(C)(=O)=O)c([N+](=O)[O-])c1 (centres undefined) ?
NPY Y1 blocker: inactive; NPY2 pot ag: 52.2; NPY-Y1 PAM-ag: 66.4

How did O=C(CSc1nc2ncccc2[nH]1)c1ccc2c(c1)OCO2 do in these assays?
NPY2 pot ag: inactive; NPY-Y1 PAM-ag: inactive

Results for O=C1CN(C(=O)COc2ccc(F)cc2Br)c2ccccc2N1 ?
NPY Y1 blocker: inactive; NPY2 pot ag: inactive; NPY-Y1 PAM-ag: inactive

What do the screens show for `CCOc1ccc2nc(NCCNC(=O)C(C)C)c(C)cc2c1`?
NPY Y1 blocker: inactive; NPY-Y2 antag: inactive; NPY2 pot ag: inactive; NPY-Y1 PAM-ag: inactive

What do the screens show for `Cc1c(O)c2c(=O)n(-c3ccccc3)c(-c3ccccc3)cc2oc1=O`?
NPY Y1 blocker: inactive; NPY-Y2 antag: inactive; NPY2 pot ag: inactive; NPY-Y1 PAM-ag: inactive

What do the screens show for `CCCCn1c(=N)n(CC(O)COc2ccccc2)c2ccccc21` (centres undefined)?
NPY Y1 blocker: 34; NPY-Y2 antag: 26; NPY2 pot ag: inactive; NPY-Y1 PAM-ag: inactive

High-throughput results deposited in PubChem by The Scripps Research Institute Molecular Screening Center.
